{
  "source": "paper PMC3601557",
  "about": "(Chemistry & biology, 2012)",
  "key": {"[1]": {"tested_on": "P. falciparum D10 parasites", "assay": "P. falciparum replication assay", "assay_type": "cell-based"}, "[2]": {"tested_on": "P. falciparum ring stage parasites (food vacuole)", "assay": "Phenotypic characterization of treated ring stage parasites", "assay_type": "cell-based", "settings": "24 hr, Giemsa smears", "method_in_brief": "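Synchronized ring-stage cultures (2% parasitemia) were treated with a range of test compound concentrations or DMSO for 24 hr. Morphology was then examined on Giemsa-stained thin blood smears, and the food vacuole defect was scored as enlargement of this acidic organelle.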"}, "[3]": {"tested_on": "FP2, FP2′, and FP3", "assay": "Competitive ABPP with Cy5-DCG-04 in parasite lysates", "assay_type": "biochemical, P. falciparum", "settings": "D10 lysates, 30 min preincubation, 1 µM Cy5-DCG-04 1 hr"}, "[4]": {"molecular_target": "T1, FP1 (Plasmodium falciparum, UniProt P25805)", "T1 sequence (P25805 333-569)": "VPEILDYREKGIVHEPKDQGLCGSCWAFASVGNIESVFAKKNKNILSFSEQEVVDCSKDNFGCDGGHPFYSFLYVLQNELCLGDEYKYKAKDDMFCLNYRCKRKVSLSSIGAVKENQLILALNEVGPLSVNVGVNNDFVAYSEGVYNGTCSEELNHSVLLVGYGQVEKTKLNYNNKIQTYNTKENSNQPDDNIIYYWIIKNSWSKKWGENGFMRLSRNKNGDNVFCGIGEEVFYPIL", "assay": "Competitive ABPP with Cy5-DCG-04 in parasite lysates", "assay_type": "biochemical, P. falciparum", "settings": "D10 lysates, 30 min preincubation, 1 µM Cy5-DCG-04 1 hr", "method_in_brief": "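Trophozoites were harvested 36 hr post-invasion, freed from RBCs with saponin, and extracted in PBS with 1% NP40. Soluble lysate was diluted 1:10 in acetate buffer (50 mM sodium acetate, 5 mM MgCl2, 5 mM DTT) and pretreated 30 min with test compound over a concentration range. Then 1 µM Cy5-DCG04 was added for 1 hr. Reactions were boiled in loading buffer, resolved by SDS-PAGE, and scanned for in-gel fluorescence.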"}, "[5]": {"molecular_target": "T1, FP1", "assay": "Falcipain inhibition in living parasites", "assay_type": "cell-based, P. falciparum"}, "[6]": {"molecular_target": "T2, DPAP1 (Plasmodium falciparum, UniProt Q8IIJ9)", "T2 sequence (Q8IIJ9 370-599 limits assumed)": "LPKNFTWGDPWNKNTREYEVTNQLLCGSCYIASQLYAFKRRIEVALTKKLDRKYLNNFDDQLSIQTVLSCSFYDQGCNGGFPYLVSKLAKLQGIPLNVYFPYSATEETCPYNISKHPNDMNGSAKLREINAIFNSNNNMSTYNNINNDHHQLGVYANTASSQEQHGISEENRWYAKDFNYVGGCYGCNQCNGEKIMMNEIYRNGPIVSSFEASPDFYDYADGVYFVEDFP", "T2 sequence (Q8IIJ9 600-700 limits assumed)": "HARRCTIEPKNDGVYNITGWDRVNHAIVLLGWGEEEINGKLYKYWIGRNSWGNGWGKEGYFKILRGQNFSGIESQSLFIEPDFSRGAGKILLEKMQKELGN", "T2 sequence (Q8IIJ9 28-209 limits assumed)": "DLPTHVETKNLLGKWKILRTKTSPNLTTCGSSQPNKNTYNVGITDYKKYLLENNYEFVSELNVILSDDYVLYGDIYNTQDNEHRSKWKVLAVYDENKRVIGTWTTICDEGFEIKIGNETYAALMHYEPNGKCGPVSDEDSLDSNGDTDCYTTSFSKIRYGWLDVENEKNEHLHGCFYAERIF", "assay": "Competitive ABPP with Cy5-DCG-04, DPAP1 labeling", "assay_type": "cell-based, P. falciparum", "method_in_brief": "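A P. falciparum culture at 20% parasitemia and 2% hematocrit was exposed to graded test compound for 1 hr. Aliquots were lysed with 0.15% saponin in PBS. Parasite pellets were labelled for 1 hr with 1 µM Cy5-DCG04 in acetate buffer containing 1% NP40. After SDS-PAGE, DPAP1 band fluorescence was quantified and fitted to a sigmoidal dose-response curve to give IC50.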"}, "[7]": {"tested_on": "DPAP3", "assay": "Competitive ABPP with DPAP activity-based probe FY01", "assay_type": "biochemical, P. falciparum", "settings": "competitive ABPP with FY01, Figure S3"}, "[8]": {"molecular_target": "T3, recombinantly produced FP2 (Plasmodium falciparum, UniProt Q8I6U4)", "T3 sequence (Q8I6U4 244-484)": "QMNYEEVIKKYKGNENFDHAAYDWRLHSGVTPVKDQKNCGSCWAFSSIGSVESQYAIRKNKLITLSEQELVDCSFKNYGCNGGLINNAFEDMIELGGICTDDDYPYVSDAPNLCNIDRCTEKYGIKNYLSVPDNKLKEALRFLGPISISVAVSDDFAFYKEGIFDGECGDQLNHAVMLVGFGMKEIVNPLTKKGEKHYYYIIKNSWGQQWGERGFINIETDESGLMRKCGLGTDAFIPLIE", "assay": "Kinetics of substrate turnover inhibition", "assay_type": "biochemical, P. falciparum", "method_in_brief": "(§1)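 Fluorescence (ex 350 nm, em 460 nm) was followed for 2 hr at several inhibitor concentrations. Turnover relative to DMSO controls (v/v0) was fitted to an irreversible inhibition model; ki = kobs/[I].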"}, "[9]": {"molecular_target": "T4, recombinantly produced FP3 (Plasmodium falciparum, UniProt Q8IIL0)", "T4 sequence (Q8IIL0 243-492)": "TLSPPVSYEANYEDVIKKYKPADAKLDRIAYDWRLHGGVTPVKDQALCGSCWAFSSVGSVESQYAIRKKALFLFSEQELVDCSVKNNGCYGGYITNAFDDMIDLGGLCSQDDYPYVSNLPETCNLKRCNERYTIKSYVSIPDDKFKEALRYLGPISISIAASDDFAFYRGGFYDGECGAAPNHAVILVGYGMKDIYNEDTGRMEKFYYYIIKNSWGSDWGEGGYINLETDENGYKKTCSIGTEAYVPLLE", "assay": "Kinetics of substrate turnover inhibition", "assay_type": "biochemical, P. falciparum", "method_in_brief": "as §1"}, "[10]": {"molecular_target": "cathepsin L (Mus musculus, UniProt P06797)", "sequence (P06797 114-334)": "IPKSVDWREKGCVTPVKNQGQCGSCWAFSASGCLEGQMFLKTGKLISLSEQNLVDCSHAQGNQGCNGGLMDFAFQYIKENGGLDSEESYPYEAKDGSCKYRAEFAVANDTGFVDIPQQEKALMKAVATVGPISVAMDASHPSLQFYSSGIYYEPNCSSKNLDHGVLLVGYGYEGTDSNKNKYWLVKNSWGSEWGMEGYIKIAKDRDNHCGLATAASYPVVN", "assay_type": "cell-based", "settings": "mouse macrophages, 0.5 µM", "method_in_brief": "(§2)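 Bone marrow-derived mouse macrophages were preincubated with 0.5 or 5 µM test compound. Residual protease activity was then read in protein extracts by labelling with either a broad papain-like cysteine protease activity-based probe (cathepsins) or a proteasome-specific activity-based probe (proteasome).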"}, "[11]": {"tested_on": "cathepsins B, H, S, and Z", "assay_type": "cell-based", "settings": "mouse macrophages, 5 µM", "method_in_brief": "as §2"}, "[12]": {"tested_on": "proteasome", "assay_type": "cell-based", "settings": "mouse macrophages preincubated with 0.5 µM and 5 µM", "method_in_brief": "as §2"}, "[13]": {"tested_on": "proteins in the 28 kDa region (food vacuole falcipains)", "assay": "Labeling of intact schizonts with rhodamine probes", "assay_type": "cell-based, P. falciparum", "settings": "pretreatment with 10 µM nonfluorescent compound, then 10 µM RhSym4 1 hr", "method_in_brief": "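Purified schizonts were pretreated with 10 µM nonfluorescent competitor or DMSO. They were then incubated 1 hr with 10 µM rhodamine-tagged probe in PBS. Samples were boiled in loading buffer, proteins resolved by SDS-PAGE, and labelled bands detected by flatbed fluorescence scanning.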"}, "[14]": {"tested_on": "red blood cells (RBCs)", "settings": "even at the highest tested concentrations (>25 µM); ref Conroy et al., 2010; cited from earlier work"}},
  "note": "Entries after “also recorded” stand apart in the source; their conditions may differ.",
  "data": [
    {"smiles": "CC[C@H](C)[C@@H](C(=O)O[C@@H](CC(C)C)C(=O)N[C@@H](CC(C)C)C(=O)N[C@@H](C)/C=C/C(=O)N1C(=O)C=C(OC)[C@@H]1C)N(C)C", "note": "[Sym4, symplostatin 4]", "values": [
      {"measurement": "fold higher concentration for parasite killing than for food vacuole defect", "setting": "[1]; EC50 0.7 µM versus 0.1 µM", "result": 7, "unit": "fold"},
      {"measurement": "fold more potent than Sym4^mmp → Ala (EC50)", "setting": "[1]; replication assay, 75 hr", "result": 40, "unit": "fold"},
      {"measurement": "concentration causing swollen food vacuole phenotype", "setting": "[2]", "result": 0.1, "unit": "µM"},
      {"measurement": "concentration inhibiting Cy5-DCG-04 labeling of FP2, FP2′, and FP3", "setting": "[3]", "result": 1.5, "unit": "nM"},
      {"measurement": "concentration inhibiting Cy5-DCG-04 labeling of FP1", "setting": "[4]", "result": "> 1.6", "unit": "µM"},
      {"measurement": "IC50", "setting": "[5]", "result": "140 ± 23", "unit": "nM"},
      {"measurement": "inhibition of DPAP1", "setting": "[6]; competitive ABPP with Cy5-DCG04, Figure 4", "result": "neither DPAP1 (Figure 4) nor DPAP3 (Figure S3) is inhibited"},
      {"measurement": "inhibition of DPAP1", "setting": "[6]; living parasites, 1 hr, at 1 µM", "result": "did not inhibit"},
      {"measurement": "inhibition of DPAP3", "setting": "[7]", "result": "neither DPAP1 (Figure 4) nor DPAP3 (Figure S3) is inhibited"},
      {"measurement": "mode of inhibition", "setting": "[8]", "result": "irreversible inhibitor"},
      {"measurement": "mode of inhibition", "setting": "[9]", "result": "irreversible inhibitor"},
      {"measurement": "inhibition of cathepsin L", "setting": "[10]", "result": "inhibit; also recorded: inhibits a large portion"},
      {"measurement": "inhibition of cathepsins B, H, S, and Z", "setting": "[11]", "result": "also inhibited; also recorded: required ten times higher concentrations (i.e., 5 µM) to reach the same inhibition level"},
      {"measurement": "inhibition of the proteasome", "setting": "[12]", "result": "did not inhibit; also recorded: does not inhibit"},
      {"measurement": "competition of RhSym4 labeling", "setting": "[13]", "result": "sensitive to preincubation"},
      {"measurement": "lysis of red blood cells", "setting": "[14]", "result": "no lysis"}
    ]}
  ]
}
